A selection: hits, their analogues and other compounds. The true share with any hit is near 2.2%.
E-sel inducer: E-selectin induction on HUVECs; 260,000 tested, 0.37% active; P16581; activation, % at 7.58 µM; AID 686992; HUVEC E-selectin immunofluorescence imaging; normalized: neutral wells 0, TNF-alpha wells 100;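 active means mean E-selectin-positive cell signal at least 10% of the positive control, reached in at least 60% of replicates, without over 20% cell loss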
Target sequence (P16581 whole entry, looked up): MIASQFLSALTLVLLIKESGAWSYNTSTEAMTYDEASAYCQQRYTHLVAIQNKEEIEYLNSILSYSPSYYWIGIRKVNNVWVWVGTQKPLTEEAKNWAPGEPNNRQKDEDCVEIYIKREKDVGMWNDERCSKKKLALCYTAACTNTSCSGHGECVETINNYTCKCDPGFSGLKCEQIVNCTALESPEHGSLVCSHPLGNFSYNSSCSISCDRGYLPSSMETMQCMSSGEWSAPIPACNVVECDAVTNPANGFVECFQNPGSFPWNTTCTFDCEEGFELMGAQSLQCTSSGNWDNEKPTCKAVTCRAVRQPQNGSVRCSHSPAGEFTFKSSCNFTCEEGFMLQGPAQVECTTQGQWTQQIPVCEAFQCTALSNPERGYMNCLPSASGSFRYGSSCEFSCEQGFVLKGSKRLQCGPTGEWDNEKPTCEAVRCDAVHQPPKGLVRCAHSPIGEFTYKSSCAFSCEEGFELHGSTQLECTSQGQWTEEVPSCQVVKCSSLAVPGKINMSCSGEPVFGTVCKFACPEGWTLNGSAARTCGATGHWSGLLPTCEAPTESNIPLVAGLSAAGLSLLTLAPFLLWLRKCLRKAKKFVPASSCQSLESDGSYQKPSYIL
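Test system: HUVEC; input: 3,000 HUVEC/well; measured by: immunofluorescence imaging; read-out: % PE-positive cells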
Statin myotox sup: suppression of simvastatin myotoxicity. C2C12 myotubes + simvastatin, ATP luminescence, 48 h; scaled: DMSO 0, geranylgeraniol control 100. AID 602340. 330,000 tested, 0.78% active. rescue of ATP level, % at 7.49 µM;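 active means mean ATP rescue above about 67%, or every replicate alone reaching that limit, limit read from the data, passing the limit was not always enough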;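 further: myotubes were challenged with 10 µM simvastatin during compound exposure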
DENV2 CPE rescue: protects cells from dengue virus 2 cytopathic effect; DENV2-infected cells, cytopathic effect rescue, plate reader; CPE inhibition, % at 9.99 µM; 350,000 tested, 1.7% active; AID 651640; in the data active means CPE inhibition above about 20%, passing the limit was not always enough; tested in BHK-21 cells;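 further: 0% = median of neutral control wells and 100% = median of positive control wells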
* hit, by the source's call; ? = inconclusive; / = no result shown; ! = not active in a repeat.

SMILES	E-sel inducer	Statin myotox sup	DENV2 CPE rescue
C/C=C/c1ccc([C@@H]2[C@@H](C#N)N(C(=O)CN3CCOCC3)[C@H]2CO)cc1	-0.4	-10.2	3.1
Cc1ccc(S(=O)(=O)N[C@H](C(=O)N2CCC(C(=O)N[C@@H](CC(=O)O)C(=O)O)CC2)C(C)C)cc1	/	-12.4	-1.7
COCC#Cc1ccc([C@H]2[C@@H](CO)N3CCCCN(Cc4cncnc4)C[C@@H]23)cc1	-0.2	/	16.5
COc1ccc(C(=O)CC(=O)C(=O)Nc2cccc([N+](=O)[O-])c2C)cc1	0.2	/	29.9*
C[C@H](O)C#Cc1cnc2c(c1)C(=O)N([C@H](C)CO)C[C@H](C)[C@H](CN(C)C(=O)c1ccncc1)O2	0.0	18.4	-1.8
CCNC(=O)C[C@H]1CC[C@H](NS(=O)(=O)c2ccc(F)cc2)[C@@H](CO)O1	-0.4	-1.2	-0.1
O=C(C[C@@H]1CC[C@H]2NC[C@H](O)COC[C@@H]2O1)Nc1nccs1	0.0	-15.1	-2.3
C[C@@H]1CN([C@@H](C)CO)C(=O)c2cc(NC(=O)CCC(F)(F)F)ccc2O[C@@H]1CN(C)C(=O)Nc1ccc2c(c1)OCO2	10.2	-5.9	31.2*
CCNC(=O)C[C@@H]1CC[C@H]2[C@@H](COc3ccc(NC(=O)c4ccc(F)cc4)cc3C(=O)N2C)O1	0.0	-21.6	-1.2
OC(CSc1ccc(F)cc1)CN1CCN(c2ccccc2)CC1 (centres undefined)	56.1*	/	16.6
CC(C)NC(=O)N(C)C[C@H]1Oc2cc(C#Cc3ccc(F)cc3)ccc2S(=O)(=O)N([C@@H](C)CO)C[C@H]1C	0.1	17.1	-5.5
COc1cc(OC)nc(NC(C)=O)n1	/	-4.3	/
Cc1noc(C)c1NC(=O)N(C)C[C@H]1Oc2ccc(NC(=O)NC(C)C)cc2C(=O)N([C@@H](C)CO)C[C@@H]1C	-0.4	3.2	-5.3
CCCNC(=O)[C@@H]1[C@@H](CO)[C@@H]2Cn3c(ccc(C4=CCCCC4)c3=O)[C@H]1N2Cc1cocn1	-0.4	-0.7	19.3
O=C1C[C@@H]2c3c(cccc3CN1Cc1ccccc1Cl)C[C@@H](O)[C@H]2O	-0.1	19.5	-1.4
CCc1ccc(NC(=O)c2cc(C)nn2-c2ccccc2)cc1	6.7	2.5	-3.3
COc1cccc(NC(=O)CSc2nnc(-c3cc(-c4ccccn4)nc4ccccc34)o2)c1	/	82.9*	/
C[C@H](CO)N1C[C@H](C)[C@@H](CN(C)Cc2ccc(F)cc2)Oc2ncc(-c3cccc(C#N)c3)cc2C1=O	/	4.7	2.3
O=C(NC1CC1)c1cc(Cl)nc2ccccc12	-0.3	-14.8	0.1
O=C(NCc1ccco1)C(c1ccccc1)N(Cc1cccnc1)C(=O)Cn1nnc2ccccc21 (centres undefined)	/	-6.5	/
CCCN1C[C@H](C)[C@@H](OC)CN(C)C(=O)c2cc(NC(=O)c3ccccc3F)ccc2OC[C@H]1C	9.8	5.1	0.3
C[C@@H]1CN([C@H](C)CO)C(=O)Cc2cc(NS(C)(=O)=O)ccc2O[C@@H]1CN(C)Cc1ccc(-c2ccccc2)cc1	0.8	94.8*	6.4
CCC(=O)N(C)C[C@@H]1Oc2ncc(-c3ccc(C#N)cc3)cc2C(=O)N([C@H](C)CO)C[C@H]1C	0.6	6.7	11.5
C[C@H]1CN([C@@H](C)CO)C(=O)c2cc(NS(=O)(=O)c3ccccc3)ccc2O[C@@H]1CN(C)C(=O)Nc1ccc(C(F)(F)F)cc1	0.5	4.4	/
C[C@H]1CN([C@@H](C)CO)C(=O)c2cccc(NC(=O)c3ccncc3)c2O[C@H]1CN(C)Cc1ccc(Oc2ccccc2)cc1	/	-4.3	5.1
SMILES	E-sel inducer	Statin myotox sup	DENV2 CPE rescue
COCC(=O)N(C)C[C@@H]1Oc2ncc(C#C[C@H](C)O)cc2C(=O)N([C@H](C)CO)C[C@H]1C	-1.1	-0.9	-1.3
COCC#Cc1ccc([C@H]2[C@H]3CN(Cc4cncnc4)CCCCN3[C@H]2CO)cc1	-0.2	/	20.7*
CCc1cc2c(cc3c(=O)n(CC(=O)N4CCN(C)CC4)ncn32)s1	/	19.5	-1.2
O=C(C[C@H]1CC[C@@H]2[C@H](COC[C@@H](O)CN2C(=O)Nc2ccccc2)O1)NC1Cc2ccccc2C1	0.1	-22.1	-19.0
C/C=C/c1ccc([C@H]2[C@@H](CO)N(CCC(F)(F)F)C23CN(C(=O)CC)C3)cc1	0.3	/	2.8
O=C(CN1CCN(C(c2ccccc2)c2ccccc2)CC1)N1CCOCC1	/	5.2	22.8*
O=C(COc1ccc(Cl)cc1)NCCCn1ccnc1	/	71.5*	/
O=c1c2[nH]c3cccc(Cl)c3c2ncn1CC1CCCO1 (centres undefined)	1.0	/	1.3
C[C@@H]1CN([C@@H](C)CO)C(=O)c2cc(NS(=O)(=O)c3ccc(Cl)cc3)ccc2O[C@@H](C)CCCCO[C@H]1CN(C)CC1CC1	-0.1	/	84.1*
O=C(C[C@@H]1C[C@H]2c3cc(NC(=O)Nc4ccccc4F)ccc3O[C@H]2[C@H](CO)O1)NCc1ccncc1	0.1	2.5	9.1
Cc1ccc(S(=O)(=O)N[C@@H](Cc2ccccc2)C(=O)N2CCC(C(=O)N[C@@H](CCC(N)=O)C(=O)O)CC2)cc1	65.9*	5.2	-0.5
COc1ccc(-c2ccccc2)cc1NC(=O)[C@@H]1O[C@H](CO)[C@H](O)[C@H](O)[C@H]1O	0.0	4.9	32.0*
Cc1noc(C)c1NC(=O)Nc1ccc2c(c1)C(=O)N([C@H](C)CO)C[C@@H](C)[C@H](CN(C)C(=O)Nc1c(C)noc1C)O2	0.1	-7.6	1.8
CCO[C@H]1OC(C(=O)Nc2ccccc2)=C[C@@H](c2coc3ccccc3c2=O)[C@@H]1CCCO	0.0	2.2	23.3*!
Cc1ccc(S(=O)(=O)n2nc(OC(=O)C3CCCCC3)cc2N)cc1	/	-3.7	/
COc1ccccc1C#Cc1ccc2c(c1)[C@@H]1[C@@H](CCN1C(=O)c1ccc(F)cc1)[C@@H](CO)N2	0.2	38.1	2.2
C[C@@H]1CN([C@@H](C)CO)C(=O)c2cc(NS(C)(=O)=O)ccc2O[C@@H](C)CCCCO[C@H]1CN(C)C(=O)c1ccccc1	0.1	-13.0	8.5
COc1ccc(C(=S)N2CCOCC2)cc1OC(=O)c1ccccc1	-0.1	16.9	23.7*
COc1ccc(-c2cnc3c(c2)C(=O)N([C@@H](C)CO)C[C@H](C)[C@@H](CN(C)C)O3)cc1	-0.4	11.7	?
CN(C)CC(=O)Nc1ccc2c(c1)[C@H]1C[C@H](CC(=O)N3CCCCC3)O[C@H](CO)[C@H]1O2	-0.5	1.9	1.8
CC1(C)Cc2ccccc2-c2nc3n(c(=O)c21)CCCS3	/	/	1.7
O=C(Nc1cccc([N+](=O)[O-])c1)N1CCCc2ccccc21	-0.1	17.2	-11.4
CCn1c(SCC(=O)N2CCC(C)CC2)nc2c([nH]c3ccccc32)c1=O	0.5	10.4	-0.5
O=C(Nc1ccccc1C(F)(F)F)N1CCC(N2CCCCC2)CC1	/	2.3	/
